Measurements taken from ChEMBL document CHEMBL1122467, “Hypolipidemic activity of phthalimide derivatives. 3. A comparison of phthalimide and 1,2-benzisothiazolin-3-one 1,1-dioxide derivatives to phthalimidine and 1,2-benzisothiazoline 1,1-dioxide congeners” (1983).

How the values were obtained:
Assay type in all cases: functional
Mus musculus [1] = assay: Hypolipidemic activity (16th day serum cholesterol) at 20 mg/kg in CF1 male mice
How it was run: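 Male CF1 mice (~25 g), given 20 (mg/kg)/day ip at 11:00 a.m. On day 16, tail-vein blood collected between 8:00 and 9:30 a.m. in alkali-free nonheparinized microcapillaries and centrifuged 3 min. Serum cholesterol (mg %) from duplicate 25-µL nonhemolyzed samples by modified Liebermann-Burchard reaction. Reported as % control.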

Mus musculus [2] = assay: Hypolipidemic activity (9th day serum cholesterol) at 20 mg/kg in CF1 male mice
How it was run: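 Male CF1 mice (~25 g), dosed intraperitoneally at 20 (mg/kg)/day at 11:00 a.m. Tail-vein blood taken on day 9 between 8:00 and 9:30 a.m. into alkali-free nonheparinized microcapillary tubes, spun 3 min for serum. Cholesterol (mg %) in duplicate 25-µL nonhemolyzed serum samples by modified Liebermann-Burchard reaction. Expressed as % control.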

Mus musculus [3] = assay: Hypolipidemic activity (14th day serum triglyceride) at 20 mg/kg in CF1 male mice
How it was run: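 Separate group of male CF1 mice (~25 g) dosed ip at 20 (mg/kg)/day for 14 days, injections at 11:00 a.m. Bled by tail vein on day 14 into nonheparinized microcapillary tubes, centrifuged 3 min for serum. Triglycerides (mg %) measured on duplicate 50-µL serum samples. Given as % control.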

Row | Structure (SMILES) | Control (Mus musculus [1]) [%] | Control (Mus musculus [2]) [%] | Control (Mus musculus [3]) [%]
1 | O=C1NC(=O)c2ccccc21 [PHTHALIMIDE] | 57 | 63 | 44
2 | O=C(O)CCCCCN1C(=O)c2ccccc2S1(=O)=O | 76 | 90 | 55
3 | CCCCN1C(=O)c2ccccc2S1(=O)=O | 56 | 76 | 76
4 | O=S1(=O)NCc2ccccc21 | 80 | 82 | 86
5 | O=C(O)CCCN1C(=O)c2ccccc2C1=O | 68 | 80 | 59
6 | CC(=O)CCCN1C(=O)c2ccccc2C1=O | <63 | <71 | <59
7 | CCCCN1Cc2ccccc2C1=O | 62 | 68 | 80
8 | CC(=O)CCN1Cc2ccccc2S1(=O)=O | 81 | 87 | 78
9 | CC(=O)CCN1C(=O)c2ccccc2S1(=O)=O | 62 | 60 | 51
10 | O=C(O)CCN1Cc2ccccc2S1(=O)=O | 59 | 73 | 76
11 | CCCCCN1C(=O)c2ccccc2C1=O | 58 | 76 | 75
12 | CCCCN1Cc2ccccc2S1(=O)=O | 68 | 71 | 76
13 | CC(=O)CCN1Cc2ccccc2C1=O | <84 | 88 | <83
14 | O=C(O)CCN1Cc2ccccc2C1=O | 97 | 87 | 88
15 | CC(=O)CCCN1C(=O)c2ccccc2S1(=O)=O | 77 | 73 | 77
16 | O=C(O)CCCCCN1C(=O)c2ccccc2C1=O | 67 | 81 | 51
17 | O=C(O)CCCN1C(=O)c2ccccc2S1(=O)=O | 73 | 85 | 48
18 | CCCCN1C(=O)c2ccccc2C1=O | <54 | <72 | 82
19 | CC(=O)CN1C(=O)c2ccccc2C1=O | <67 | 80 | <48
20 | O=C1NS(=O)(=O)c2ccccc21 [SACCHARIN] | 67 | 68 | 51
21 | CC(=O)CCN1C(=O)c2ccccc2C1=O | <63 | <67 | <58
22 | O=C(O)CCCCN1C(=O)c2ccccc2C1=O | 77 | 83 | 54
23 | CCCCCN1C(=O)c2ccccc2S1(=O)=O | 58 | 106 | 62
24 | O=C(O)CCCCN1C(=O)c2ccccc2S1(=O)=O | 68 | 96 | 44
25 | O=C1NCc2ccccc21 | 87 | 89 | 78
26 | O=C(O)CCN1C(=O)c2ccccc2C1=O | <55 | <74 | <58
27 | O=C(O)CCN1C(=O)c2ccccc2S1(=O)=O | 47 | 96 | 67
28 | C=C(CN1C(=O)c2ccccc2S1(=O)=O)C(=O)O | 85 | 85 | 101
29 | CC(=O)CN1C(=O)c2ccccc2S1(=O)=O | 52 | 95 | 66
30 | CCOC(=O)CCN1C(=O)c2ccccc2S1(=O)=O | 71 | 97 | 61
